Source: publication PMC4291750 (Journal of the American Chemical Society, 2014)

Assays:
[1] = tested on: PSMA-coated beads phagocytosed by IFN-γ-primed U937 cells; assay: Bead phagocytosis assay; format: cell-based
Method in brief: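 Effectors were U937 cells primed 72 h with IFN-γ (final 2 ng/mL, medium changed daily) and stained with DiD (final 1.9 μM, 30 min, 37 °C). Targets were 6 μm fluorescent streptavidin beads loaded with avi-tagged PSMA. 4×10^4 beads and 10^5 effectors (E:T 2.5:1) in phenol-free RPMI/10% low-IgG FBS, ±test compound ±competitor (PSMA ligand or anti-FcγRI antibody). Spun 200 rcf 2 min, 37 °C 1 h, stopped on ice, flow cytometry. % targets phagocytosed minus no-compound background; mean of ≥duplicates ±SD.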

[2] = tested on: PSMA-expressing RM1.PGLS cells phagocytosed by IFN-γ-primed U937 cells; assay: Cell phagocytosis assay; format: cell-based, murine
Method in brief: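 RM1.PGLS targets were stained adherent with DiO (final 1.9 μM), detached with 0.5 mM EDTA/EGTA and checked by trypan blue. 1.25×10^4 targets and 10^5 IFN-γ-primed, DiD-stained U937 (E:T 8:1; range 2:1–20:1 also tested) in Assay Media, ±test compound ±inhibitors. Spun 200 rcf 2 min, 1 h at 37 °C, then flow cytometry. % targets phagocytosed minus background. Imaging-cytometry counterpart: formaldehyde-fixed, CD14/CD11b-APC plus Hoechst, events scored as cup or engulfment. Dunnett ANOVA versus no compound.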

RM1-hPSMA cells = assay: Compound cytotoxicity assay; format: cell-based, murine; details: cell index over 24 hours, vs 1% DMSO
Method in brief: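 12 500 RM1-hPSMA cells per well were plated 36 h beforehand in DMEM (4.5 g/L glucose, 10% FBS, pen/strep, 2 mM glutamine, 1 mM pyruvate). Impedance cell index was recorded at 37 °C, 5% CO2, with cell-free medium as background. At time 0 medium was replaced with test compound at various concentrations, 1% DMSO vehicle or 3% Triton. Readings every 2 min for 3 h, then every 10 min for 21 h.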

[3] = tested on: isogenic PSMA-negative RM1 tumor line; assay: Cell phagocytosis assay, PSMA-negative control; format: cell-based, murine; details: U937 effector cells
[4] = tested on: IFN-γ-primed U937 cells with PSMA-coated beads; assay: ROS production; format: cell-based
Method in brief: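 U937 cells primed 72 h with IFN-γ (final 2 ng/mL, daily medium change). 3×10^5 cells/mL in phenol-free RPMI/10% low-IgG FBS mixed with test compound, with or without 10^5 PSMA-coated beads/mL. 2.5 mM lucigenin solution added (stock). Plate spun 200 rcf 2 min. Chemiluminescence read every 2 min for 60–90 min; peak luminescence taken. Mean of ≥duplicates ±SD.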

SMILES	effect of competitor on SyAM-P3-induced bead phagocytosis ([1]; 50 nM SyAM-P3)	effect of competitor on SyAM-P1-induced bead phagocytosis ([1]; SyAM-P1-induced effector responses)	effect of competitor on SyAM-P3-induced cell phagocytosis ([2]; RM1.PGLS targets)	cytotoxicity in the absence of effector cells (RM1-hPSMA cells)	phagocytosis of PSMA-coated beads, comparison between SyAMs ([1]; primed U937 effector cells)	phagocytosis of PSMA-expressing RM1.PGLS cells ([2]; U937 effector cells)	phagocytosis of PSMA-negative RM1 cells [3]	ROS production in the absence of target beads ([4]; no PSMA-labeled beads)	superoxide burst response ([4]; with PSMA-coated beads, lucigenin chemiluminescence)
O=C(O)CCC(CP(=O)(O)O)C(=O)O (stereo not drawn) [2-PMPA]	suppressed in a concentration-dependent manner	abrogated	suppressed						
CC(=O)N[C@H](C(=O)N[C@@H](CC(N)=O)C(=O)N[C@@H](CO)C(=O)N[C@H]1CSSC[C@@H](C(=O)NCC(=O)N[C@@H](CC(=O)O)C(=O)N[C@@H](CC(=O)O)C(=O)N[C@@H](CCCCNC(=O)CCCC(=O)NCCOCCOCCOCC(=O)NCCCC[C@H](NC(=O)COCCOCCOCCNC(=O)CCCC(=O)NCCCC[C@H](NC(=O)[C@H](CC(=O)O)NC(=O)[C@H](CC(=O)O)NC(=O)CNC(=O)[C@@H]2CSSC[C@H](NC(=O)[C@H](CO)NC(=O)[C@H](CC(N)=O)NC(=O)[C@@H](NC(C)=O)C(C)C)C(=O)N[C@@H](CC(C)C)C(=O)N[C@@H](CC(C)C)C(=O)N[C@@H](CC(C)C)C(=O)N3CCC[C@H]3C(=O)N[C@@H](CC(N)=O)C(=O)N[C@@H](CC(C)C)C(=O)N[C@@H](CC(C)C)C(=O)NCC(=O)N2)C(=O)N[C@@H](CCCCNC(=O)CCCC[C@@H]2SC[C@@H]3NC(=O)N[C@@H]32)C(N)=O)C(=O)NCc2cn(-c3cc(C(=O)NCCCCCC(=O)NCCCCCC(=O)NCCCCCC(=O)NCCCCCC(=O)NCCCCCC(=O)NCCCCCC(=O)NCc4cn(CCCC[C@H](NC(=O)N[C@@H](CCC(=O)O)C(=O)O)C(=O)O)nn4)cc(C(=O)NCCCCCC(=O)NCCCCCC(=O)NCCCCCC(=O)NCCCCCC(=O)NCCCCCC(=O)NCCCCCC(=O)NCc4cn(CCCC[C@H](NC(=O)N[C@@H](CCC(=O)O)C(=O)O)C(=O)O)nn4)c3)nn2)C(=O)N[C@@H](CCCCNC(=O)CCCC[C@@H]2SC[C@@H]3NC(=O)N[C@@H]32)C(N)=O)NC(=O)CNC(=O)[C@H](CC(C)C)NC(=O)[C@H](CC(C)C)NC(=O)[C@H](CC(N)=O)NC(=O)[C@@H]2CCCN2C(=O)[C@H](CC(C)C)NC(=O)[C@H](CC(C)C)NC(=O)[C@H](CC(C)C)NC1=O)C(C)C [SyAM-P3]				non-cytotoxic	both more potent and more efficacious than earlier-generation molecules	significant levels of target cell phagocytosis	only minimal levels of phagocytosis	required the presence of PSMA-labeled beads	both more potent and more efficacious than earlier-generation molecules
